Screening results as filed in PubChem BioAssay.
M4 PAM – potentiates acetylcholine response at human M4 receptor; P08173; CHO-K1 hM4/Gqi5, Fluo-8 calcium fluorescence, ACh EC20; 0% = ACh EC20, 100% = maximal ACh; activation, % at 3 µM; actives 0.4% (n = 360,000); AID 624126;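 active = activation above its plate's cutoff, the mean activation of sample wells plus 3 SD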
CHRM4 antagonist – blocks acetylcholine activation of human M4 receptor; CHO-hM4 cells, ACh EC80, Fluo-8 calcium fluorescence; inhibition, % at 3 µM; actives 0.73% (n = 360,000); AID 624125; P08173;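 active = inhibition above its plate's cutoff, the mean inhibition of sample wells plus 3 SD, cut at about 27% in these data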
M5 ag – agonists of human muscarinic M5 receptor (CHRM5); P08912; activation, % at 3 µM; actives 0.19% (n = 360,000); CHO-K1 hM5 cells, Fluo-8 calcium fluorescence; 0% DMSO wells, 100% maximal acetylcholine response;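 active = activation above the run's mean over test compounds plus 3 SD, cut at about 23% in these data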;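 also: signal is peak over basal fluorescence ratio across the kinetic read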
Target sequence (P08912 whole entry, looked up): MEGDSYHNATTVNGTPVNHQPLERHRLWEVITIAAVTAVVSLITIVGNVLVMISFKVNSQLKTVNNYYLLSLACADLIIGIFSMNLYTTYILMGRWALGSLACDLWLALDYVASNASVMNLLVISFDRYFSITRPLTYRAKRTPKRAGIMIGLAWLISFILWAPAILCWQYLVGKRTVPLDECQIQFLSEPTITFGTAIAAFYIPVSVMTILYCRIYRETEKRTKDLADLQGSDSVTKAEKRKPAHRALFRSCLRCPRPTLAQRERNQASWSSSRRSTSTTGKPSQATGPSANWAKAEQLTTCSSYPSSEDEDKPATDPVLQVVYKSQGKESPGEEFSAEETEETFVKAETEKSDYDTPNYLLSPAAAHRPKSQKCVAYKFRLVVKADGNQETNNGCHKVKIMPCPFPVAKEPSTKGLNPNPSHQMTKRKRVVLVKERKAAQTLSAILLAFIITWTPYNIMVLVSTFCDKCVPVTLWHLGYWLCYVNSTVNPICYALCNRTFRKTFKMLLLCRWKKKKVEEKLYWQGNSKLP
CHRM5 antagonist – antagonists of human muscarinic M5 receptor (CHRM5). P08912. CHO-hM5 cells, Fluo-8 calcium fluorescence, ACh EC80. inhibition, % at 3 µM. actives 0.59% (n = 360,000). AID 624040;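 active = inhibition above a per-plate cutoff, the mean of that plate's test compounds plus 3 SD, cut at about 27% in these data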
M4 ag – CHRM4 agonism in calcium assay; P08173; CHO-K1 hM4/Gqi5, Fluo-8 calcium fluorescence; vehicle 0%, full acetylcholine response 100%; activation, % at 3 µM; actives 0.14% (n = 360,000); AID 624127;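 active = activation above the run mean over all test wells plus 3 SD, cut at about 32% in these data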;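 also: peak over basal fluorescence ratio per well then scaled between controls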
CHRM5 PAM – potentiates acetylcholine response at human M5 receptor; P08912; CHO-K1 hM5, Fluo-8 calcium, ACh EC20 PAM; 0% = ACh EC20, 100% = ACh EC100; activation, % at 3 µM; actives 0.3% (n = 360,000); AID 624038;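 active = activation above the run cutoff, the mean activation of all test compounds plus 3 SD, cut at about 18% in these data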
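System: CHO-K1 cell line with stable human muscarinic M5 receptor expression | Also added: EC20 acetylcholine as agonist stimulus | Compound: One concentration, 3 µM final (nominal) | Timing: Fluo-8 loading 80 min at 37 °C plus 30 min room temperature | Measured by: Fluo-8 calcium dye fluorescence, kinetic read | Read-out basis: % activation, ACh-normalized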
Numbers stand for hits; 0 = inactive. Most compounds without a hit are left out; they make up all but 1.9% or so of the library.

SMILES	M4 PAM	CHRM4 antagonist	M5 ag	CHRM5 antagonist	M4 ag	CHRM5 PAM
CC(Oc1ccc(Cl)cc1Cl)C(=O)NNC(=O)c1ccncc1 (stereo unspecified)	0	0	0	0	0	0
Cc1ccc(NC(=O)Cn2cc(C=O)c3ccccc32)cc1	0	0	0	0	0	0
CCN(CC)C(=O)COc1ccc(N(C)S(=O)(=O)c2ccc(NC(C)=O)cc2)cc1	0	0	0	0	0	0
CN(CC(=O)Nc1ccc(N2CCOCC2)cc1)Cc1c(O)ccc2ccccc12	0	0	0	0	0	0
C[C@@H]1COc2cc(N3CCN(Cc4ccccc4F)CC3)ccc2S(=O)(=O)N1	0	0	0	0	0	0
Fc1cccc(Cc2c(C3CCCCC3)nc3c4ccccc4ccn23)c1	0	0	0	0	0	0
Cc1ccc(C)c(NC(=O)C(c2ccccc2)N2CCN(CC(=O)N3CCOCC3)CC2)c1 (stereo unspecified)	0	0	0	0	0	0
N#Cc1nc(-c2ccccc2F)oc1NCCc1ccccc1	0	27	0	0	0	0
O=C(Nc1c(C(=O)N2CCC(N3CCCCC3)CC2)oc2ccccc12)c1ccc(F)cc1	0	0	0	0	0	0
O=C(CS(=O)(=O)c1ccccc1)Nc1ccc(Br)cn1	0	0	0	0	0	20
CC(=O)Nc1ccc(N/C(N)=N/c2nc(C)cc(C)n2)cc1	0	0	0	0	0	0
CN(CC(=O)Nc1cccc(F)c1)C(=O)CCC1CCCCC1	18	0	0	0	0	0
Cn1c(SCc2ccccc2)nc(N)c(N=O)c1=O	0	0	0	0	0	0
CCN(CC)S(=O)(=O)c1cccc(NC(=O)CNc2cccc(S(=O)(=O)N3CCCC3)c2)c1	0	0	0	37.9	0	0
O=C(NCc1ccco1)c1ccccc1-c1ccccc1	0	0	0	0	0	0
O=[N+]([O-])c1ccc2c(c1)C(O)n1ncnc1S2 (stereo unspecified)	0	0	0	0	0	0
CC1CCCCN1CCCNC(=O)C1CCN(c2nc3ccccc3o2)CC1 (stereo unspecified)	0	55	0	0	0	0
CC1CCN(C(=O)Cn2cc(C#N)c3ccccc32)CC1	0	26.6	0	0	0	0
OC(CCN1CC2CCC(CC2)C1)(Cc1ccccc1)c1ccco1 (stereo unspecified)	0	34.3	0	27.1	0	0
CCn1c2ccccc2c2nnc(SCCN3CCOCC3)nc21	0	0	0	0	0	0
CCOc1ccc(/C=C2\CCCc3c2nc2ccccc2c3C(=O)O)cc1OC	0	0	249	0	78	0
O=C1CC(=O)N(CCNc2ncc(C(F)(F)F)cc2Cl)C(=O)N1	0	0	0	0	0	0
Cc1noc(C)c1COc1ccccc1C(=O)NCc1ccccc1Cl	0	0	0	99	0	0
CCCN(CC(=O)Nc1ccccc1C)C(=O)c1ccc(=O)n(Cc2ccccc2)n1	0	0	0	0	0	0
O=C(CCN1C(=O)S/C(=C/c2ccc(F)cc2)C1=O)Nc1ccc(O)c(C(=O)O)c1	0	0	0	0	0	0
SMILES	M4 PAM	CHRM4 antagonist	M5 ag	CHRM5 antagonist	M4 ag	CHRM5 PAM
CCn1c(COc2cccc(C)c2)nnc1SCC(=O)Nc1cccc(C(=O)O)c1	0	0	0	0	0	0
COc1cccc(NC(=O)Nc2ccc(C(C)(C)C)cc2)c1	0	0	0	35	0	0
Cc1cc(C(F)(F)F)c2c(N)c(C(=O)NC3CC3)sc2n1	0	0	0	0	0	0
COc1cccc(C(c2nnnn2-c2c(C)cccc2C)N2CCN(C/C=C/c3ccccc3)CC2)c1OC (stereo unspecified)	0	0	0	0	0	0
Cn1c(=O)cc(SCC(=O)NCCC2=CCCCC2)c2ccc(Cl)cc21	0	0	0	0	0	0
CCOC(=O)CC(NS(=O)(=O)c1ccc2[nH]cc(C(=O)O)c(=O)c2c1)c1ccc(OCC)c(OC)c1 (stereo unspecified)	0	0	0	0	0	0
COc1cc(OC)c(C2C(C#N)=C(N)Oc3cc(C)n(CCCN4CCOCC4)c(=O)c32)cc1OC (stereo unspecified)	0	0	0	0	0	0
COc1ccc(C2=NS(=O)(=O)N(C)C(C(=O)N(C)Cc3ccccc3)=C2)cc1OC	0	0	0	0	0	0
CC(NC(=O)C(NS(=O)(=O)c1cccc2nsnc12)C(C)C)c1ccccc1 (stereo unspecified)	0	0	0	0	0	0
O=C(c1cc(COc2ccc3ncccc3c2)on1)N1CCCCCC1	0	0	0	27.4	0	0
CC(=O)Nc1nnc(SCC(=O)N2C(C)CCCC2C)s1 (stereo unspecified)	0	0	0	0	0	0
COc1ccccc1NC(=O)C1CCCN(C(=O)NCc2ccccc2)C1 (stereo unspecified)	0	0	0	0	0	0
O=C(CNC(=O)N1CC(=O)Nc2ccccc21)NCCc1cccc(F)c1	19	0	0	0	0	0
CCOc1ccccc1NC(=O)C(OC(=O)c1ccc(O)cc1)c1ccccc1 (stereo unspecified)	0	0	0	29	0	0
O=C(/C=C/c1ccc(F)cc1)NC(=S)N1CCN(c2ccccn2)CC1	0	0	0	0	0	18.7
CCC1CCCCN1CCCNC(=O)CSc1nc2nc(C)c(Cc3ccccc3Cl)c(C)n2n1 (stereo unspecified)	0	31.4	0	0	0	0
CCn1c(CNc2ccccc2Cl)nnc1SCCN1CCCCC1	0	33	0	0	0	0
CC(NC(=O)c1cc(COc2ccc3ncccc3c2)on1)c1ccc(F)cc1 (stereo unspecified)	0	0	0	35.6	0	0
O=C(C1CC1)N1CCC(c2nc(-c3ccc(S(=O)(=O)N4CCCC4)cc3)no2)CC1	0	0	0	66	0	0
N#Cc1nc(-c2cccs2)oc1N1CCN(Cc2ccccc2)CC1	0	85	0	0	0	0
Cc1ccc(S(=O)(=O)N2CCOCC2)cc1NC(=O)COC(=O)C1CCC1	0	0	0	0	0	0
Cc1scc(C(=O)NCc2ccco2)c1-c1ccccc1	42	0	0	0	0	0
O=C(Nc1ccc(Cl)c(Cl)c1)O/N=C/c1ccncc1	0	0	0	32	0	0
CC(C)[C@H](NC(=O)OC(C)(C)C)c1nnc(S(=O)(=O)Cc2c(F)cccc2Cl)o1	0	43	0	0	0	0
Cc1ccnc(NS(=O)(=O)c2ccc(NC(=O)C34CC5CC(CC(C5)C3)C4)cc2)n1	0	0	0	0	0	28
O=C1NCCc2c1[nH]c1c(Cl)ccc(Cl)c21	0	0	0	0	0	20.6
O=C(NCCc1ccccc1)C(=O)NCC1CCCN1S(=O)(=O)c1cccs1 (stereo unspecified)	0	0	0	0	0	0
